5HT1a antag – 5-HT1a (human) receptor antagonism; actives 0.68% (n = 62,000); P08908; inhibition, % at 10 µM; AID 612; CHO 5-HT1a Ga15 NFAT-bla reporter, antagonist mode;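 active = inhibition above the mean of all tested compounds plus 3 SD, cut at about 43% in these data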;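 also: receptor stimulated by 5-CT agonist at 100 nM near EC80; beta-lactamase reporter measured by ratiometric fluorescence of a cleavable substrate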
S1P3 agonist – activates the human S1P3 receptor. Q99500. S1P3 NFAT-BLA reporter cells, agonism, FRET ratio; relative to 1 µM S1P, basal subtracted. activation, % at 4.5 µM. actives 0.1% (n = 60,000). AID 373;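 active = activation above the screen-wide mean plus 3 SD, cut at about 4.5% in these data, passing the limit was not always enough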
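Assay system: CHO cells stably expressing human S1P3, Gα16 and NFAT-β-lactamase reporter. Timing: overnight plating, 4 h compound 37 °C, 2 h substrate RT. Signal: β-lactamase FRET emission ratio 460/535 nm. Measure: percent activation versus median 1 µM S1P response, basal-subtracted, per plate. Repeats: primary screen single test, confirmation screen in triplicate.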
HTR1E antagonist – 5-HT1E (human) receptor antagonism; P28566; CHO 5-HT1E Ga15 NFAT-bla reporter, FRET, antagonist; inhibition, % at 6 µM; actives 0.99% (n = 65,000); AID 571;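 active = inhibition above a set limit, the mean inhibition across every tested compound plus 3 SD, cut at about 29% in these data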;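 also: signal is the 460 over 535 nm emission ratio of beta-lactamase substrate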
Target sequence (P28566 whole entry, looked up): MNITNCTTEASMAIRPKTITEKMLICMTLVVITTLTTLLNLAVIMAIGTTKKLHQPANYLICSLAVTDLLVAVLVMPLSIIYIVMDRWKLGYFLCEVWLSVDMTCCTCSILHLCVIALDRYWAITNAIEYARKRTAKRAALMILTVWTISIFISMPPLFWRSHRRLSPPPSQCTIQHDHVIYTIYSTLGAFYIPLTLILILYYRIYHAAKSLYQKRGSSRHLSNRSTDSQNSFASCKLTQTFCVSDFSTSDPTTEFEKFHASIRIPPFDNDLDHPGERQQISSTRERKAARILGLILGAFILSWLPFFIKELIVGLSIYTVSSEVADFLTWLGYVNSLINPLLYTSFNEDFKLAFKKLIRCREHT
5HT1a ag – activates the human 5-HT1a serotonin receptor. actives 0.56% (n = 65,000). CHO 5-HT1a Ga15 NFAT-bla reporter, FRET ratio; 0% basal, 100% maximal reference agonist. P08908. activation, % at 10 µM;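 active = activation above the screen-wide mean activation plus 3 SD, cut at about 19% in these data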
5HT1E ag – agonists of human 5-HT1E serotonin receptor; P28566; CHO 5-HT1E Ga15 NFAT-bla reporter, FRET; 0% DMSO wells, 100% control agonist wells; activation, % at 6 µM; actives 0.69% (n = 65,000); AID 574;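 active = activation above a set limit, the screen-wide mean activation plus 3 SD, cut at about 8.5% in these data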
A number is an active result; 0 = inactive; - = not tested or not shown. In the library only some 2.6% were active in any assay of this set; here they are far more common.

SMILES | 5HT1a antag | S1P3 agonist | HTR1E antagonist | 5HT1a ag | 5HT1E ag
COc1cccc(CNCc2ccccn2)c1OC | 0 | 0 | 0 | 0 | 11
CC(C)(C)NC(=O)C(c1ccco1)N(C(=O)Cn1nnc(-c2ccc(F)cc2)n1)c1cccc(F)c1 (stereo not given) | 0 | 0 | 0 | 0 | 10
Cc1cc(S(=O)(=O)N2CCN(c3ccc(F)cc3)CC2)c(C)s1 | 0 | 0 | 0 | 0 | 0
CCOC(=O)c1ccccc1NC(=O)Cn1c(-c2nonc2N)nc2ccccc21 | 80 | 0 | 74 | 0 | 0
CC(C)(C)C(=O)/C=C(N)/C=C/c1ccccc1 | 0 | 0 | 0 | 0 | 0
O=C1c2ccccc2C(O)N1Cc1ccco1 (stereo not given) | 0 | 0 | 0 | 0 | 0
O=C(CCc1nc(-c2ccccc2F)no1)NCCN1CCc2ccccc2C1 | 0 | 0 | 0 | 0 | 0
COc1ccc(C(=O)CN2C(=O)C(C)(C)Oc3ccc(C(=O)N4CCCCCC4)cc32)cc1 | 0 | 0 | 0 | 0 | 0
OCCN1CCN(c2nc(-c3ccccc3)c3cc(Cl)ccc3n2)CC1 | 0 | 4.6 | 0 | 0 | 0
Cc1oc(-c2ccccc2F)nc1CN1CCC(C(=O)NCCC2=CCCCC2)CC1 | 0 | 0 | 0 | 0 | 0
CN(C)c1ccc(/C=C/C(O)=C2/C(=O)N(C)C3(C)CC2c2ccccc2O3)cc1 (stereo not given) | 54 | 0 | 53 | 0 | 0
O=C(CCCn1nnc(-c2cccnc2)n1)c1ccc(F)cc1 | 0 | 0 | 0 | 0 | 0
c1ccc(CNC2=NCCCCC2)cc1 | 0 | 0 | 0 | 0 | 13
COc1ccccc1NC(=O)CN(c1ccc(C)cc1)S(=O)(=O)c1c(C)n[nH]c1C | 63 | 0 | 0 | 0 | 0
CCOc1ccc(C(C)=O)cc1N1C(=O)C2C3C=CC(O3)C2C1=O (stereo not given) | 60 | 0 | 39 | 0 | 0
O=C(NCc1ccco1)C1CCN(C(=O)c2cc3sccc3n2Cc2ccc(Cl)cc2)CC1 | 45 | 0 | 0 | 0 | 0
CCC1SC(N)=NC1=O (stereo not given) | - | 0 | 0 | 0 | 0
COc1nc2c(C)cccc2cc1-c1noc(-c2ccncc2)n1 | 0 | 0 | 0 | 0 | 0
Cc1ccc(S(=O)(=O)c2nc(-c3ccccc3)oc2NCc2cccnc2)cc1 | 0 | 0 | 0 | 0 | 48
Cn1c(=O)[nH]c(=O)c2c1nc(Br)n2CCCSc1nc2ccccc2o1 | 0 | 0 | 34 | 0 | 0
COc1cc(Cl)c(C)cc1NC(=O)CSc1nnc(-c2ccccn2)n1Cc1ccco1 | 0 | 0 | 0 | 0 | 0
CCc1nc(NCc2ccco2)c2oc3ccccc3c2n1 | 0 | - | 34 | 0 | 0
CCCSc1nc(C)c(CC(=O)O)c(=O)[nH]1 | - | 0 | 0 | 0 | 0
COc1cccc(CNC(=O)Cn2cccc2)c1 | 0 | 0 | 0 | 0 | 24
COC(=O)c1ccc(-n2nnnc2SCC(=O)Nc2cc(OC)ccc2OC)cc1 | 0 | 0 | 0 | 0 | 0
SMILES | 5HT1a antag | S1P3 agonist | HTR1E antagonist | 5HT1a ag | 5HT1E ag
CCn1c2ccccc2c2nnc(SCN3C(=O)c4ccccc4C3=O)nc21 | 0 | 0 | 38 | 0 | 0
O=C(Nc1cccc(-c2nc3ccccc3[nH]2)c1)c1cccc(NC(=O)c2ccco2)c1 | 0 | 0 | 43 | 0 | 0
Nc1nonc1-c1nc2ccccc2n1CC(=O)NC1CCCC1 | 0 | 0 | 0 | 0 | 0
CCOc1ccc2c(O)csc2c1 | 0 | 0 | 0 | 0 | 0
COC(=O)C(C)Sc1nc2c(c(=O)n1-c1ccccc1)SCC2 (stereo not given) | 0 | - | 0 | 36 | 0
Cn1c(=O)oc2cc(S(=O)(=O)NCCN3CCCCCC3)ccc21 | 0 | 0 | 0 | 0 | 0
CCNc1nc(CC)nc2c1oc1ccccc12 | 0 | - | 29 | 0 | 0
Cc1noc(C)c1CSc1cc(C)c2ccccc2n1 | 0 | 0 | 0 | 0 | 0
CN(C)CCCN1c2ccccc2Sc2ccccc21 | - | 0 | 0 | 0 | 0
Cn1c(=O)oc2cc(S(=O)(=O)N3CCN(c4ccccc4)CC3)ccc21 | 0 | 0 | 0 | 0 | 0
Clc1ccc2nc(N3CCNCC3)nc(-c3ccccc3)c2c1 | - | 18 | 0 | 55 | 14
Cn1c(=O)oc2cc(S(=O)(=O)NCCN3CCN(c4ccccc4F)CC3)ccc21 | 57 | 0 | 0 | 0 | 0
CCCCOC(=O)C1Cc2ccccc2C(=O)O1 (stereo not given) | 0 | 0 | 0 | 0 | 0
Cc1ccc(-n2ncc3c(N4CCN(c5ccccc5)CC4)ncnc32)c(C)c1 | - | 0 | 51 | 0 | 0
Clc1ccc2nc(NC3=NCN(CCN4CCOCC4)CN3)nc(-c3ccccc3)c2c1 | 0 | 0 | 0 | 0 | 0
COc1cccc(C2C(C(N)=O)=C(C)Nc3nc(-c4ccccc4Cl)nn32)c1 (stereo not given) | 0 | 0 | 0 | 0 | 0
Nc1nonc1-c1nc2ccccc2n1Cc1ccccc1 | 56 | 0 | 0 | 0 | 0
CN1CCN(Cc2cc(COCc3ccccc3)c3cccnc3c2O)CC1 | 0 | 0 | 48 | 0 | 0
Oc1ccc(CN2CCN(Cc3ccccc3)CC2)c2cccnc12 | 0 | 0 | 30 | 0 | 0
Cn1c(=O)oc2cc(S(=O)(=O)N3CCN(c4ccccn4)CC3)ccc21 | 0 | 0 | 0 | 35 | 0
COc1ccccc1-n1nnnc1SCc1ccccc1 | 0 | 0 | 0 | 0 | 0
COc1ccc(OC)c(NC(=O)CSc2nnnn2-c2ccc3c(c2)OCO3)c1 | 44 | 0 | 0 | 0 | 0
Cc1ccc(C)c(/C(O)=C2/C(=O)C(=O)N(CCN3CCOCC3)C2c2ccco2)c1 (stereo not given) | 0 | 0 | 0 | 0 | 0
Cc1ccc(-c2nc3ccccc3[nH]2)cc1NC(=O)c1ccco1 | 0 | 0 | 0 | 0 | 0
C=CCn1c(SCC(=O)N2CCOCC2)nc2scc(-c3ccco3)c2c1=O | 0 | 0 | 0 | 29 | 0
SMILES | 5HT1a antag | S1P3 agonist | HTR1E antagonist | 5HT1a ag | 5HT1E ag
Clc1cccc(Cl)c1COc1ccccn1 | 0 | 0 | 0 | 0 | 0
O=C(O)CNC1=NCCCCC1 | 0 | 0 | 0 | 0 | 0
CCOc1ccccc1NC(=O)CN(c1ccc(OC)cc1)S(=O)(=O)c1c(C)noc1C | 0 | 0 | 68 | 0 | 0
CCCn1c2ccccc2c2nnc(SCC(=O)OC)nc21 | 0 | 0 | 30 | 0 | 0
COc1ccccc1C(=O)Nc1ccc(C(=O)O)cc1 | 0 | 0 | 0 | 74 | 0
COc1cccc(CNCCOCCO)c1OC | 0 | 0 | 0 | 0 | 0
CCCN=Cc1sc2ccc(OCC)cc2c1O | 0 | 0 | 0 | 0 | 35
Cc1ccc(Nc2nc(N)nc(CN3CCN(C(=O)c4ccco4)CC3)n2)cc1Cl | 0 | 0 | 0 | 0 | 0
COc1ccc(CCN2C(=O)c3[nH]nc(-c4ccccc4O)c3C2c2ccccc2)cc1OC (stereo not given) | 0 | 0 | 0 | 0 | 0
O=C(Nc1ccccc1C(=O)OCC(=O)N1CCc2ccccc2C1)c1ccco1 | 0 | 0 | 0 | 0 | 0
CCn1c2ccccc2c2nnc(SCc3ccccc3)nc21 | 0 | 0 | 33 | 0 | 0
COc1cc(C2/C(=C(/O)c3ccc(F)cc3)C(=O)C(=O)N2CCCC(=O)O)ccc1O (stereo not given) | 0 | 0 | 0 | 0 | 0
